This is an account of results in ChEMBL document CHEMBL1681751, “Synthesis and biological evaluation of imidazolo[2,1-b]benzothiazole derivatives, as potential p53 inhibitors” (Bioorg Med Chem, 2011).

Active and inactive are the calls of the source. No cut-off for these calls is given here.

Data set [1] relates to IGROV-1. As to the kind of experiment: Antiproliferative activity against human IGROV1 cells after 72 hrs by cell counter. It counts as functional, cell-based. The procedure, abridged: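 Log-phase cells seeded in duplicate; for the paclitaxel combination, cells got compound 2 h before the antimicrotubule agent. Final DMSO at most 0.5%. After treatment, adherent cells were trypsinized and counted with a cell counter. IC50 is the concentration giving 50% fewer cells than untreated control.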

The subject of data set [2] is IGROV-1. As to the kind of experiment: Reduction of paclitaxel-induced p21 expression in human IGROV1 cells at 10 uM after 24 hrs by Western blot analysis. It counts as functional, cell-based. An outline of the steps: (§1)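 IGROV-1 cells were treated 24 h with paclitaxel 0.12 µM, compound, or both, then lysed. p53 and p21waf1 were detected by Western blot.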
Data set [3] concerns IGROV-1. As to the kind of experiment: Reduction of paclitaxel-induced p21 expression in human IGROV1 cells at 5 uM after 24 hrs by Western blot analysis. It counts as functional, cell-based. An outline of the steps: as §1
A general note: A western blot detects proteins with antibodies after separation by electrophoresis.

Data set [4] relates to IGROV-1. In words: Reduction of paclitaxel-induced p21 expression in human IGROV1 cells at 0.3 uM after 24 hrs by Western blot analysis. In kind it is functional, cell-based. An outline of the steps: as §1
The subject of data set [5] is IGROV-1. In words: Reduction of paclitaxel-induced p21 expression in human IGROV1 cells at 0.12 uM after 24 hrs by Western blot analysis. In kind it is functional, cell-based. An outline of the steps: as §1
The subject of data set [6] is Mus musculus. In words: Toxicity in athymic Swiss nude mouse assessed as lethal toxicity at 9 mg/kg, iv every 4 days for 4 administration. The arrangement: dose 9 mg/kg, route intravenous. The note with it: in vivo, 96 h. It counts as organism-based. The procedure, abridged:
(§2)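 Female athymic Swiss nude mice bearing sc IGROV-1 human ovarian carcinoma xenografts (10^7 exponentially growing cells/mouse into right flank; lines kept by serial sc fragment passage). Dosed iv every four days for 4 administrations (q4dx4), starting when tumors were measurable (around 80 mg). Lethal toxicity scored as animals dying per group (4 mice/group).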

Data set [7] relates to Mus musculus. As to the kind of experiment: Toxicity in athymic Swiss nude mouse assessed as lethal toxicity at 3 mg/kg, iv every 4 days for 4 administration. It counts as organism-based. The arrangement: dose 3 mg/kg, route intravenous. The note with it: in vivo, 96 h. The procedure, abridged: as §2
Data set [8] concerns Mus musculus. In words: Toxicity in athymic Swiss nude mouse assessed as body weight loss at 9 mg/kg, iv every 4 days for 4 administration. The arrangement: dose 9 mg/kg, route intravenous. To be noted: in vivo, 96 h. In kind it is organism-based. An outline of the steps: (§3)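 Female athymic Swiss nude mice with sc IGROV-1 xenografts were dosed iv every four days for 4 administrations (q4dx4), 4 mice per group. Toxicity was scored as % body weight loss from drug treatment, with lethal toxicity counted per group.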

Data set [9] deals with Mus musculus. In words: Toxicity in athymic Swiss nude mouse assessed as body weight loss at 3 mg/kg, iv every 4 days for 4 administration. It counts as organism-based. The arrangement: dose 3 mg/kg, route intravenous. To be noted: in vivo, 96 h. The procedure, abridged: as §3
Data set [10] relates to IGROV-1. As to the kind of experiment: Antitumor activity against human IGROV1 cells xenografted in athymic Swiss nude mouse assessed as tumor volume inhibition at 9 mg/kg, iv every 4 days for 4 administration. In kind it is functional. The arrangement: scale not given: the % may be the effect or the level left. An outline of the steps:
(§4)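 Female athymic Swiss nude mice received IGROV-1 tumors sc in the right flank (10^7 cells/mouse), then maintained by serial sc passage of about 3x3x3 mm fragments. Dosing was iv, q4dx4, starting when tumors were about 80 mg. Read-out was % tumor volume inhibition, treated vs control, 4 mice per group, Student's t-test vs control.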
In general terms: Xenograft models place foreign cells or tissue in a host animal.

The test system of data set [11] is IGROV-1. In words: Antitumor activity against human IGROV1 cells xenografted in athymic Swiss nude mouse assessed as tumor volume inhibition at 3 mg/kg, iv every 4 days for 4 administration. Also noted: scale not given: the % may be the effect or the level left. In kind it is functional. The procedure, abridged:
as §4

Data set [12] deals with IGROV-1. As to the kind of experiment: Antitumor activity against human IGROV1 cells xenografted in athymic Swiss nude mouse assessed as tumor volume inhibition at 18 mg/kg, iv every 4 days for 4 administration. It counts as functional. The arrangement: scale not given: the % may be the effect or the level left. An outline of the steps:
as §4

The test system of data set [13] is Mus musculus. As to the kind of experiment: Toxicity in athymic Swiss nude mouse assessed as body weight loss at 18 mg/kg, iv every 4 days for 4 administration. Also noted: dose 18 mg/kg, route intravenous. The note with it: in vivo, 96 h. It counts as organism-based. The procedure, abridged:
as §3

Data set [14] deals with Mus musculus. In words: Toxicity in athymic Swiss nude mouse assessed as lethal toxicity at 18 mg/kg, iv every 4 days for 4 administration. It counts as organism-based. The arrangement: dose 18 mg/kg, route intravenous. The note with it: in vivo, 96 h. An outline of the steps:
as §2

The next data set has as its system U2OS. In words: Antitumor activity against human U2OS cells xenografted in athymic Swiss nude mouse at 24 mg/kg, iv administered every 4 days relative to paclitaxel. In kind it is functional, organism-based. The arrangement: dose 24 mg/kg. The procedure, abridged: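 U2OS osteosarcoma tumors were grown sc in female athymic Swiss nude mice from 10^7 cells/mouse and kept by serial fragment passage. Dosing was iv every four days for 4 administrations, alone or combined with paclitaxel, starting at about 80 mm3. Controls received solvent. Tumor growth and complete regressions were followed.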

Data set [15] has as its system IGROV-1. In words: Induction of apoptosis in human IGROV1 cells at 0.12 uM after 72 hrs by TUNEL assay. In kind it is functional. The procedure, abridged: (§5)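 IGROV-1 cells were exposed for 72 h; in the combination they were pretreated 2 h with compound before paclitaxel. Cells were fixed in 4% paraformaldehyde for 60 min at room temperature and washed. TUNEL labelling with fluorescein was read by flow cytometry as % TUNEL-positive cells, with at least three independent experiments.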

In data set [16] the test system is IGROV-1. As to the kind of experiment: Induction of apoptosis in human IGROV1 cells at 5 uM after 72 hrs by TUNEL assay. It counts as functional. An outline of the steps: as §5

`Cc1ccc(-c2cn3c(n2)sc2ccccc23)cc1`: the 50% inhibitory concentration (IC50) (as a rule, the concentration that inhibits the measured activity by half) in the data set with IGROV-1 [1] (Homo sapiens, IGROV-1, 72 h) was 0.3 µM.
Same read-out and setting: with `COc1ccc(-c2ccc(-c3cn4c(n3)sc3ccccc34)cc2)cc1` the figure was under 1 µM; with `CC(=O)NCc1ccc(-c2cn3c(n2)sc2ccccc23)cc1`, 12 µM.
Turning to `Nc1ccc(-c2cn3c(n2)sc2ccccc23)cc1` [listing 1 of 3 here], the outcome in the data set on IGROV-1 [2], in the data set with IGROV-1 [3], with IGROV-1 [4] and in the data set on IGROV-1 [5] was Active.
`Cl.NCc1ccc(-c2cn3c(n2)sc2ccccc23)cc1`: the Activity entry in the data set with Mus musculus [6] is “Non-toxic”; in the data set with Mus musculus [7] it was “Non-toxic”; in the data set on Mus musculus [8] it was 5%; in the data set on Mus musculus [9], 3%; with IGROV-1 [10] it was 46%; in the data set with IGROV-1 [11], 15%. Also, 0.3 µM corresponded to half-maximal inhibition in the data set on IGROV-1 [1] (igrov-1) (IC50).
On to `NCc1ccc(-c2cn3c4c(sc3n2)CCCC4)cc1` [listing 1 of 2 here], for which the outcome with IGROV-1 [2], in the data set on IGROV-1 [3], in the data set with IGROV-1 [4] and in the data set with IGROV-1 [5] was Active.
Consider `CC(C)NC(=O)CCNCc1ccc(-c2cn3c(n2)sc2ccccc23)cc1`, for which half-maximal inhibition in the data set on IGROV-1 [1] (Homo sapiens, IGROV-1, 72 h) (IC50) required 5 µM.
As for `Brc1ccc(-c2cn3c(n2)sc2ccccc23)cc1`, in the data set on IGROV-1 [1] (Homo sapiens, IGROV-1, 72 h), the IC50 came to 0.3 µM.
As to `N#Cc1ccc(-c2cn3c(n2)sc2ccccc23)cc1`, 0.03 µM corresponded to half-maximal inhibition with IGROV-1 [1] (Homo sapiens, IGROV-1, 72 h) (IC50).
For the compound `Cl.NCc1ccc(-c2cn3c4c(sc3n2)CCCC4)cc1`, the Activity is reported as 27% with IGROV-1 [12]; “Non-toxic” in the data set with Mus musculus [6]; 6% in the data set on Mus musculus [8]; 21% in the data set with IGROV-1 [10]; 4% in the data set on Mus musculus [13]; “Non-toxic” with Mus musculus [14]. For the same compound, in the data set with IGROV-1 [1] (igrov-1), the 50% inhibitory concentration (IC50) came to 31 µM.
`Cn1c2ccccc2n2cc(-c3ccc(C#N)cc3)nc12`: in the data set on IGROV-1 [1] (Homo sapiens, IGROV-1, 72 h), the IC50 stood at 7 µM.
Turning to `Nc1ccc(-c2cn3c(n2)sc2ccccc23)cc1` [listing 2 of 3 here], in the data set with IGROV-1 [1] (igrov-1), the concentration for half-maximal inhibition (IC50) came to 1 µM.
In turn, `O=Cc1ccc(-c2cn3c(n2)sc2ccccc23)cc1` displayed an IC50 with IGROV-1 [1] (Homo sapiens, IGROV-1, 72 h) of 6 µM.
Regarding `CC(=O)O[C@H]1C(=O)[C@@]2(C)[C@H]([C@H](OC(=O)c3ccccc3)[C@]3(O)C[C@H](OC(=O)[C@H](O)[C@@H](NC(=O)c4ccccc4)c4ccccc4)C(C)=C1C3(C)C)[C@]1(OC(C)=O)CO[C@@H]1C[C@@H]2O` [PACLITAXEL], the result in the data set on U2OS was inactive. Besides, in the data set with IGROV-1 [15], the Activity was 13%.
In turn, `O=[N+]([O-])c1ccc(-c2cn3c(n2)sc2ccccc23)cc1` yielded a half-maximal inhibitory concentration (IC50) in the data set on IGROV-1 [1] (Homo sapiens, IGROV-1, 72 h) of 2 µM.
For the compound `NCc1ccc(-c2cn3c(n2)sc2ccccc23)cc1` [listing 1 of 2 here], the outcome with IGROV-1 [2], in the data set with IGROV-1 [3], with IGROV-1 [4] and with IGROV-1 [5] was Active.
Take `CC(=O)NCc1ccc(-c2cn3c4c(sc3n2)CCCC4)cc1`: it took 28 µM to reach half-maximal inhibition in the data set with IGROV-1 [1] (Homo sapiens, IGROV-1, 72 h) (IC50).
In the case of `OCc1ccc(-c2cn3c(n2)sc2ccccc23)cc1`, the IC50 in the data set with IGROV-1 [1] (Homo sapiens, IGROV-1, 72 h) is 7 µM.
Regarding `Nc1ccc(-c2cn3c4c(sc3n2)CCCC4)cc1` [listing 1 of 3 here], the outcome in the data set on IGROV-1 [2], with IGROV-1 [3], in the data set on IGROV-1 [4] and in the data set with IGROV-1 [5] was Active.
Regarding `CCn1c2ccccc2n2cc(-c3ccc(C#N)cc3)nc12`, the half-maximal inhibitory concentration (IC50) with IGROV-1 [1] (Homo sapiens, IGROV-1, 72 h) came to 4.5 µM.
Compound `Nc1ccc(-c2cn3c(n2)sc2ccccc23)cc1` [listing 3 of 3 here] yielded a half-inhibitory concentration (IC50) with IGROV-1 [1] (igrov-1) of 5 µM.
For `Cc1ccc(-c2cn3c4c(sc3n2)CCCC4)cc1`, half-maximal inhibition with IGROV-1 [1] (Homo sapiens, IGROV-1, 72 h) (IC50) required 23 µM.
`NCCC(=O)NCc1ccc(-c2cn3c(n2)sc2ccccc23)cc1`: in the data set on IGROV-1 [1] (Homo sapiens, IGROV-1, 72 h), the IC50 is 3 µM.
As to `N#Cc1ccc(-c2cn3c4c(sc3n2)CCCC4)cc1`, in the data set with IGROV-1 [1] (Homo sapiens, IGROV-1, 72 h), the IC50 amounted to 8 µM.
`NCc1ccc(-c2cn3c(n2)sc2ccccc23)cc1` [listing 2 of 2 here] gave a 50% inhibitory concentration (IC50) with IGROV-1 [1] (igrov-1) of 0.03 µM.
On the same count and under the same terms, under `NCc1ccc(-c2cn3c4c(sc3n2)CCCC4)cc1` [listing 2 of 2 here] stands 12 µM; under `Nc1ccc(-c2cn3c4c(sc3n2)CCCC4)cc1` [listing 2 of 3 here], 19 µM.
`Nc1ccc(-c2cn3c4c(sc3n2)CCCC4)cc1` [listing 3 of 3 here] registered an Activity in the data set on IGROV-1 [16] of 4%. In the data set on IGROV-1 [1] (igrov-1), this compound returned an IC50 of 4 µM.
